Assay outcomes deposited in PubChem by several laboratories.
HSP90 refold inh: HSP90 inhibitors, primary screen, cell lysate, luminescence; inhibition, % at 5.6 µM; Rabbit reticulocyte lysate, luciferase refolding luminescence, 3 h; Heat shock protein HSP 90 (rabbit reticulocyte lysate; luciferase refolding); AID 1789, 2009; 290,000 compounds, 0.91% hits;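 active = inhibition above the screen-wide mean plus 3 SD, computed separately per campaign, cut at about 16% in these data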;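 also: inhibitors lower the luminescence because luciferase stays unfolded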
STAT3 act: IL-6 driven STAT3 reporter potentiators, primary screen, U3A cells, luciferase, luminescence, MLSCN library; 190,000 compounds, 0.91% hits; activation (% of control), % at 5.6 µM; IL-6 STAT3-luciferase reporter; 100% = signal with IL-6 EC80 alone;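 active = activation above the screen-wide mean of compound activation plus 3 SD, cut at about 130% in these data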
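Test system: Human STAT1-deficient U3A cells with stable STAT3-luciferase reporter | Also added: Interleukin-6, 33 ng/mL | Timing: Compound pre-incubation 1 h before IL-6, then 6 h stimulation at 37 °C | Technique: Luciferase reporter luminescence | Read-out: Percent of IL-6-only median luminescence | Benchmarks: IL-6-only wells as 100% reference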
PPC-1+TRAIL kill: compounds killing PPC-1 cancer cells with TRAIL present, primary screen, TRAIL potentiator project, ATPLite luminescence, uHTS; PPC-1 cells + TRAIL, ATPLite viability luminescence; cell killing (% activity), % at 4 µM or 5 µM; 220,000 compounds, 0.41% hits; AID 1443, 2008;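 active = cell killing above 50% in the first pass at 4 µM, then a duplicate retest at 5 µM averaging 50% or more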
STAT3 inh: IL-6 driven STAT3 reporter inhibitors, primary screen, U3A cells, luciferase, luminescence, MLSCN library; IL-6 STAT3-luciferase reporter; host cell line lacks STAT1; inhibition, % at 5.5 µM; 190,000 compounds, 0.89% hits; AID 862, 2007;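 active = inhibition above the mean inhibition across all screened compounds plus 3 SD, cut at about 44% in these data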
TRAIL sens C8: viability loss with TRAIL in NB7+C8 cells, primary screen, TRAIL sensitizer project, cell-based, ATPlite luminescence; inhibition (viability loss, TRAIL sensitization), % at 10 µM; 360,000 compounds, 1% hits;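 active = compounds causing at least 50% loss of cell viability in the single-dose screen, relative to plate controls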
STAT1 blocker: STAT1 signaling inhibitors, primary screen, cell-based, HTS, luciferase reporter; NIH 3T3 STAT1-luciferase reporter, IFN-gamma, luminescence; inhibition, % at 5.5 µM; 200,000 compounds, 0.35% hits;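 active = inhibition above a set limit, the mean inhibition across all tested compounds plus 3 SD, cut at about 34% in these data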
HSP90 confirm: HSP90 inhibitors, confirmation, cell lysate, luminescence; shares compounds with HSP90 refold inh; rabbit reticulocyte lysate, luciferase refolding luminescence, 3 h; inhibition, % at 5.9 µM; 2,300 compounds, 64% hits; AID 1846, 2009; in the data active = inhibition above about 18%
luciferase ctr: firefly luciferase inhibitors, HSP90 counter-screen, confirmation, artefact control for HSP90 inhibitor project, biochemical, luminescence, triplicate. inhibition, % at 5.9 µM. purified native firefly luciferase. shares compounds with HSP90 refold inh. 2,300 compounds, 48% hits;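 active = inhibition above the mean inhibition of all tested sample wells plus 3 SD, cut at about 10% in these data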
Target sequence (P08659 whole entry, looked up): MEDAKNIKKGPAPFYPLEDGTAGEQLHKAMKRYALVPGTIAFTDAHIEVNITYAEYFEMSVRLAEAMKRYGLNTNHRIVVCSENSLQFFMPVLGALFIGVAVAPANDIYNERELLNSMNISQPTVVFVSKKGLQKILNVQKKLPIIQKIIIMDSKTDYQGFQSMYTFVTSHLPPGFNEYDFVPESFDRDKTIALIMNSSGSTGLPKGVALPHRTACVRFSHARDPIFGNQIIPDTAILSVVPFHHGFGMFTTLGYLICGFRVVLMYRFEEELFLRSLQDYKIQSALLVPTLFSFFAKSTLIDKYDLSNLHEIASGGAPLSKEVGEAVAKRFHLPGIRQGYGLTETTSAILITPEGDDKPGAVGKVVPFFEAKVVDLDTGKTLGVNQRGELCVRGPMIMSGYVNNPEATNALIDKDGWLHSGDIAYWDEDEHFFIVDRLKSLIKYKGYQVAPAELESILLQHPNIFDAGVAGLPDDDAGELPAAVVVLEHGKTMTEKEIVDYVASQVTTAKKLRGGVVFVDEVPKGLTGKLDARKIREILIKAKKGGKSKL
Hits are given with their value; n = inactive; x = no result given. Rows were chosen to be rich in hits. Some 2.3% of all compounds tested hit in one or more screens of this group.

SMILES	HSP90 refold inh	STAT3 act	PPC-1+TRAIL kill	STAT3 inh	TRAIL sens C8	STAT1 blocker	HSP90 confirm	luciferase ctr
O=C(Nc1ccccc1)Nc1nnc(-c2ccccc2)o1	n	n	n	n	n	n	x	x
Cc1nnsc1S(=O)c1ccc(F)cc1 (centres undefined)	23.9	x	x	x	n	x	n	n
CSc1nc(N)c(C(=O)N(c2ccccc2)c2ccccc2)s1	x	x	x	x	n	x	x	x
O=C(O)c1ccc(N/N=C/c2ccc(OC(=O)c3cccc(Cl)c3)cc2)cc1	43	x	n	x	n	x	85	n
N#CC1(C#N)COC23CCCCC2C1(C#N)C(=N)O3 (centres undefined)	17.7	n	n	n	n	n	n	n
c1cncc(-c2cnc3ccccc3c2)c1	x	x	x	x	n	x	x	x
CCOc1ccc(NC(=O)c2cc(F)c(F)cc2Cl)cc1OCC	23.8	n	n	n	n	n	n	n
O=C(O)c1ccc(COc2ccc(CO)cc2Cl)cc1	n	n	n	n	n	n	x	x
Cc1cc(C)c(NC(=O)c2sc3nc(C)[nH]c(=O)c3c2C)c(C)c1	n	n	n	n	x	n	x	x
CS(=O)(=O)N1N=C(c2cccs2)CC1c1ccccc1O (centres undefined)	n	n	n	n	n	n	x	x
CCCc1nnc(NC(=O)c2nc(S(=O)(=O)Cc3ccc(C)cc3)ncc2Cl)s1	n	x	x	x	n	x	x	x
CCn1c(C)nc2cc(C(=O)NNC(=S)Nc3ccccc3)ccc21	34.1	n	n	n	n	n	31.6	26.7
COc1ccc(C)cc1NC(=O)COC(=O)c1c(C)noc1C	n	n	n	n	n	n	x	x
CCCc1nn(C)c(C(=O)Nc2ccccc2)c1Cl	36	n	n	n	n	n	52	54
COc1cccc(/C=C2\SC(=O)NC2=O)c1OCc1ccc(C(=O)O)cc1	23	n	n	n	n	n	n	n
Cc1cc(/C=N/NC(=O)c2cccc(F)c2)c(C)n1-c1ccccc1	24.8	n	n	n	n	n	48.4	46.6
O=C(N/N=C1\CCCc2ccccc21)c1ccccc1Cl	n	n	n	n	n	n	x	x
COc1cc(OC)cc(C(=O)NNC(=O)c2ccccn2)c1	n	n	n	n	n	n	x	x
COc1ccc(/C=N/n2c(-c3ccco3)nc3ccccc3c2=O)cc1	19	n	n	n	n	n	n	n
COc1ccc(Cl)cc1Nc1nc(-c2sc(NC(=O)c3ccccc3)nc2C)cs1	40	n	n	n	x	n	24	n
COc1cc(/C=C2/C(C)=C(C#N)c3nc(N)c(C#N)c(C)c32)ccc1OCC(=O)O	n	n	n	n	x	n	x	x
NC(=S)N/N=C/c1cn(-c2ccccc2)nc1-c1cccnc1	30	x	n	x	n	x	n	n
CC(Oc1ccc(Cl)cc1)C(=O)Nc1ccc(S(=O)(=O)Nc2nccs2)cc1 (centres undefined)	n	x	x	x	n	x	x	x
CC(C)(C)S(=O)N1Cc2cc(C(=O)N3CCc4ccccc4C3)nc(-c3cccc(-c4cccnc4)c3)c2[C@@H]1CCO (some centres undefined)	x	x	x	x	n	x	x	x
O=c1c2ccccc2cnn1Cc1nnc(-c2cccs2)o1	19	x	x	x	n	x	n	n
SMILES	HSP90 refold inh	STAT3 act	PPC-1+TRAIL kill	STAT3 inh	TRAIL sens C8	STAT1 blocker	HSP90 confirm	luciferase ctr
CCOC(=O)c1[nH]c2ccc(OC)cc2c1NC(=O)/C=C/c1ccc2c(c1)OCO2	n	n	n	n	n	n	x	x
COc1cc(/C=C2\CC/C(=C\c3cc(OC)c(OC)c(OC)c3)C2=O)cc(OC)c1OC	n	n	n	n	n	n	x	x
CCCc1nn(C)c(C(=O)Nc2cccc(Cl)c2)c1Cl	26	n	51	n	n	n	35	36
Nc1nonc1N/N=C\c1ccccc1	n	x	n	x	n	x	x	x
O=C(/C=C/c1c(F)cccc1Cl)NCc1ccco1	n	n	n	n	n	n	x	x
O=C(CNC(=O)c1ccccc1)NCCCSc1ccccc1	x	x	x	x	n	x	x	x
CN1C(=O)Nc2cccc3cccc1c23	21	x	x	x	n	x	n	n
COc1ccc(CCC(=O)OCC(=O)c2c(N)n(CC(C)C)c(=O)n(C)c2=O)cc1	18	x	x	x	n	x	n	n
Cc1cc(NO)nc(-c2ccc(Br)cc2)n1	81	n	n	n	n	n	79	n
CCOc1ccc(C(=O)Nc2cccc(C(=O)O)c2)cc1Cl	87.8	n	n	93.1	n	70.8	88.0	72.5
COc1ccccc1N/C=C/c1onc(C)c1[N+](=O)[O-]	39	n	n	87	n	76	78	71
O=C(CSc1ccc(-c2cccnc2)nn1)N1CCCC1	n	n	n	n	n	n	x	x
COc1cc(SC)ccc1C(=O)Nc1nc2ccccc2[nH]1	99	x	x	x	96	x	97	92
CC1=CC(C)(C)Nc2ccc(OC(=O)c3ccco3)cc21	17	n	n	n	n	n	32	n
CSc1ccc(/C=N/Nc2cccc(C(=O)O)c2)cc1	25	n	n	n	n	64	86	84
COc1ccc(C)cc1NC(=O)NNC(=O)C(C)Oc1ccc(F)cc1Cl (centres undefined)	20	x	x	x	n	x	n	n
Cc1ccc(-c2[nH]nc3c2C(C)C(C#N)=C(N)O3)cc1 (centres undefined)	n	n	n	n	n	n	x	x
CN(C)c1ccc(/C=C/C=C2/SC(=S)N(c3ccccc3)C2=O)cc1	34	n	n	n	n	n	21	12
CC1CCN(Cc2nnnn2CCCC(=O)NC(c2ccccn2)C(F)(F)F)CC1 (centres undefined)	n	x	x	x	n	x	x	x
